Tests used:
Type in all cases: functional
NCI-H460 [1] = assay: Anticancer activity against human NCI-H460 cells assessed as cell growth at 100 uM after 48 hrs by sulforhodamine B assay; details: NCI-H460, 48 h, read-out: Activity
MCF7 [2] = assay: Anticancer activity against human MCF7 cells assessed as cell growth at 100 uM after 48 hrs by sulforhodamine B assay; details: MCF7, 48 h, read-out: Activity
SF-268 [3] = assay: Anticancer activity against human SF268 cells assessed as cell growth at 100 uM after 48 hrs by sulforhodamine B assay; details: SF-268, 48 h, read-out: Activity
HOP-62 = assay: Growth inhibition of human HOP62 cells after 48 hrs by sulforhodamine B assay; details: HOP-62, 48 h
Outline: (§1)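 NCI 60-human-tumor-cell-line panel, with compounds tested over a 5-log dose range. Values are taken from dose-response curves as log10 molar concentrations: GI50 is 50% net growth inhibition, TGI is total growth inhibition, and LC50 is 50% net cell death.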

NCI-H322M = assay: Growth inhibition of human NCI-H322M cells after 48 hrs by sulforhodamine B assay; outline: as §1
NCI-H460 [4] = assay: Growth inhibition of human NCI-H460 cells after 48 hrs by sulforhodamine B assay; details: NCI-H460, 48 h; outline: as §1
NCI-H522 = assay: Growth inhibition of human NCI-H522 cells after 48 hrs by sulforhodamine B assay; details: NCI-H522, 48 h; outline: as §1
COLO 205 = assay: Growth inhibition of human COLO205 cells after 48 hrs by sulforhodamine B assay; details: COLO 205, 48 h; outline: as §1
KM12 = assay: Growth inhibition of human KM12 cells after 48 hrs by sulforhodamine B assay; details: KM12, 48 h; outline: as §1
SF-268 [5] = assay: Growth inhibition of human SF268 cells after 48 hrs by sulforhodamine B assay; details: SF-268, 48 h; outline: as §1
SF-295 = assay: Growth inhibition of human SF295 cells after 48 hrs by sulforhodamine B assay; details: SF-295, 48 h; outline: as §1
SNB-19 = assay: Growth inhibition of human SNB19 cells after 48 hrs by sulforhodamine B assay; details: SNB-19, 48 h
Outline: (§2)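 Run in the NCI 60-human-tumour-cell-line panel, tested over a 5-log dose range. Dose–response curves gave three values per cell line, each as a log10 molar concentration: GI50 (50% inhibition of net cell growth), TGI (total inhibition of net growth) and LC50 (50% net cell death). The mean graph midpoint is the arithmetic mean over all lines, with insensitive lines entered at the highest concentration tested.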

U-251 = assay: Growth inhibition of human U251 cells after 48 hrs by sulforhodamine B assay; details: U-251, 48 h; outline: as §2
SK-MEL-5 = assay: Growth inhibition of human SK-MEL-5 cells after 48 hrs by sulforhodamine B assay; details: SK-MEL-5, 48 h; outline: as §1
UACC-257 = assay: Growth inhibition of human UACC257 cells after 48 hrs by sulforhodamine B assay; details: UACC-257, 48 h; outline: as §2
IGROV-1 = assay: Growth inhibition of human IGROV1 cells after 48 hrs by sulforhodamine B assay; details: IGROV-1, 48 h; outline: as §1
OVCAR-3 = assay: Growth inhibition of human OVCAR-3 cells after 48 hrs by sulforhodamine B assay; details: OVCAR-3, 48 h; outline: as §1
OVCAR-4 = assay: Growth inhibition of human OVCAR4 cells after 48 hrs by sulforhodamine B assay; details: OVCAR-4, 48 h; outline: as §1
OVCAR-5 = assay: Growth inhibition of human OVCAR5 cells after 48 hrs by sulforhodamine B assay; details: OVCAR-5, 48 h; outline: as §1
OVCAR-8 = assay: Growth inhibition of human OVCAR8 cells after 48 hrs by sulforhodamine B assay; details: OVCAR-8, 48 h; outline: as §1
SK-OV-3 = assay: Growth inhibition of human SKOV3 cells after 48 hrs by sulforhodamine B assay; details: SK-OV-3, 48 h; outline: as §1
786-0 = assay: Growth inhibition of human 786-0 cells after 48 hrs by sulforhodamine B assay; details: 786-0, 48 h; outline: as §1
CAKI-1 = assay: Growth inhibition of human Caki1 cells after 48 hrs by sulforhodamine B assay; details: CAKI-1, 48 h; outline: as §1
TK-10 = assay: Growth inhibition of human TK10 cells after 48 hrs by sulforhodamine B assay; details: TK-10, 48 h; outline: as §2
UO-31 = assay: Growth inhibition of human UO31 cells after 48 hrs by sulforhodamine B assay; details: UO-31, 48 h; outline: as §2
PC-3 = assay: Growth inhibition of human PC3 cells after 48 hrs by sulforhodamine B assay; details: PC-3, 48 h; outline: as §1
MDA-MB-231 = assay: Growth inhibition of human MDA-MB-231 cells after 48 hrs by sulforhodamine B assay; details: MDA-MB-231, 48 h; outline: as §1
[6] = Growth inhibition of human Hs 578T cells after 48 hrs by sulforhodamine B assay; outline: as §1
MDA-MB-435 = assay: Growth inhibition of human MDA-MB-435 cells after 48 hrs by sulforhodamine B assay; details: MDA-MB-435, 48 h; outline: as §1
MCF7 [7] = assay: Growth inhibition of human MCF7 cells after 48 hrs by sulforhodamine B assay; details: MCF7, 48 h; outline: as §1
[8] = read-out: pLC50 (the source's name) (converted)

SMILES: Nc1cc(N)c2nc(-c3ccccc3)c(Oc3ccc(F)cc3)nc2c1
- growth at 100 µM (NCI-H460 [1]): 0%
- growth at 100 µM (MCF7 [2]): 2%
- growth at 100 µM (SF-268 [3]): 6%
- GI50 (HOP-62): 21.4 µM
- LC50 (HOP-62): > 100 µM
- TGI (HOP-62; read-out: pTGI (converted)): 49 µM
- GI50 (NCI-H322M): 17 µM
- LC50 (NCI-H322M): 81.3 µM
- TGI (NCI-H322M; read-out: pTGI (converted)): 37.2 µM
- GI50 (NCI-H460 [4]): 39.8 µM
- LC50 (50% net cell kill) (NCI-H460 [4]): > 100 µM
- TGI (NCI-H460 [4]; read-out: pTGI (converted)): > 100 µM
- GI50 (NCI-H522): 64.6 µM
- LC50 (NCI-H522): > 100 µM
- TGI (NCI-H522; read-out: pTGI (converted)): > 100 µM
- GI50 (COLO 205): 20 µM
- LC50 (50% net cell kill) (COLO 205): 66.1 µM
- TGI (COLO 205; read-out: pTGI (converted)): 36.3 µM
- GI50 (KM12): 14.5 µM
- LC50 (50% net cell kill) (KM12): > 100 µM
- TGI (KM12; read-out: pTGI (converted)): 40.7 µM
- GI50 (SF-268 [5]): 13.8 µM
- LC50 (SF-268 [5]): > 100 µM
- TGI (SF-268 [5]; read-out: pTGI (converted)): 47.9 µM
- GI50 (SF-295): 20.4 µM
- LC50 (50% net cell kill) (SF-295): 72.4 µM
- TGI (SF-295; read-out: pTGI (converted)): 38.9 µM
- GI50 (SNB-19): 17.4 µM
- LC50 (SNB-19): 66.1 µM
- TGI (SNB-19; read-out: pTGI (converted)): 33.9 µM
- GI50 (U-251): 23.4 µM
- LC50 (50% net cell kill) (U-251): > 100 µM
- TGI (U-251; read-out: pTGI (converted)): 79.4 µM
- GI50 (SK-MEL-5): 12.3 µM
- CC50 (SK-MEL-5; [8]): 83.2 µM
- TGI (SK-MEL-5; read-out: pTGI (converted)): 31.6 µM
- GI50 (UACC-257): 23.4 µM
- CC50 (UACC-257; [8]): 77.6 µM
- TGI (UACC-257; read-out: pTGI (converted)): 42.7 µM
- GI50 (IGROV-1): 28.2 µM
- CC50 (IGROV-1; [8]): > 100 µM
- TGI (IGROV-1; read-out: pTGI (converted)): > 100 µM
- GI50 (OVCAR-3): 15.5 µM
- CC50 (OVCAR-3; [8]): > 100 µM
- TGI (OVCAR-3; read-out: pTGI (converted)): 41.7 µM
- GI50 (OVCAR-4): 8.32 µM
- CC50 (OVCAR-4; [8]): > 100 µM
- TGI (OVCAR-4; read-out: pTGI (converted)): 35.5 µM
- GI50 (OVCAR-5): 20.4 µM
- CC50 (OVCAR-5; [8]): > 100 µM
- TGI (OVCAR-5; read-out: pTGI (converted)): 47.9 µM
- GI50 (OVCAR-8): 22.4 µM
- CC50 (OVCAR-8; [8]): 100 µM
- TGI (OVCAR-8; read-out: pTGI (converted)): 47.9 µM
- GI50 (SK-OV-3): 20.9 µM
- CC50 (SK-OV-3; [8]): 83.2 µM
- TGI (SK-OV-3; read-out: pTGI (converted)): 41.7 µM
- GI50 (786-0): 15.5 µM
- CC50 (786-0; [8]): 75.9 µM
- TGI (786-0; read-out: pTGI (converted)): 34.7 µM
- GI50 (CAKI-1): 11.2 µM
- CC50 (CAKI-1; [8]): 53.7 µM
- TGI (CAKI-1; read-out: pTGI (converted)): 24.5 µM
- GI50 (TK-10): 16.6 µM
- CC50 (TK-10; [8]): 64.6 µM
- TGI (TK-10; read-out: pTGI (converted)): 32.4 µM
- GI50 (UO-31): 13.5 µM
- CC50 (UO-31; [8]): > 100 µM
- TGI (UO-31; read-out: pTGI (converted)): 45.7 µM
- GI50 (PC-3): 8.32 µM
- CC50 (PC-3; [8]): 83.2 µM
- TGI (PC-3; read-out: pTGI (converted)): 27.5 µM
- GI50 (MDA-MB-231): 3.89 µM
- CC50 (MDA-MB-231; [8]): > 100 µM
- TGI (MDA-MB-231; read-out: pTGI (converted)): 28.8 µM
- GI50 [6]: 20 µM
- CC50 [6, 8]: > 100 µM
- TGI ([6]; read-out: pTGI (converted)): 53.7 µM
- GI50 (MDA-MB-435): 15.8 µM
- CC50 (MDA-MB-435; [8]): 67.6 µM
- TGI (MDA-MB-435; read-out: pTGI (converted)): 32.4 µM
- GI50 (MCF7 [7]): 20.4 µM
- CC50 (MCF7 [7]; [8]): > 100 µM
- TGI (MCF7 [7]; read-out: pTGI (converted)): > 100 µM

Reference: ChEMBL document CHEMBL1137710, “Synthesis and in vitro antitumor activity of new quinoxaline derivatives” (2009)
